Experimental data: ChEMBL document CHEMBL1127016, “Inhibitors of the protease from human immunodeficiency virus: synthesis, enzyme inhibition, and antiviral activity of a series of compounds containing the dihydroxyethylene transition-state isostere” (J Med Chem, 1993)

Tests used:
[1] = target: Human immunodeficiency virus type 1 protease (Human immunodeficiency virus 1, UniProt Q72874); experiment: Inhibition of HIV-1 protease in vitro.
Method in brief: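 Recombinant HIV-1 protease refolded from E. coli inclusion bodies; substrate peptide H-Val-Ser-Gln-Asn-Tyr-Pro-Ile-Val-OH at 2.5 mM. 30 °C, 100 mM sodium acetate pH 5.5 (MOPS for pH 7), 10% glycerol, 5% ethylene glycol, 0.1% NP-40. Inhibitor added before enzyme, five to seven concentrations; stopped at 30 min with TFA, HPLC; Ki from Dixon plots.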

Vaccinia virus [2] = experiment: Anti viral activity against vaccinia virus in CV-1 (monkey kidney) cells at 1 uM.; assay type: functional; settings: Orthopoxvirus vaccinia, CV-1, in Primates
Vaccinia virus [3] = experiment: Anti viral activity against vaccinia virus in CV-1 (monkey kidney) cells.; assay type: functional, Orthopoxvirus vaccinia; design: concentration or dose not given beside the values

SMILES	Ki [1]	inhibition at 1 µM (Vaccinia virus [2])	Inhibition (Vaccinia virus [3])
CC(C)[C@@H](C(=O)N[C@H]1c2ccccc2CC1O)[C@@H](O)[C@H](O)[C@H](CC1CCCCC1)NC(=O)c1ccccc1 (stereo not given in full)	16 nM	–	–
CCC(C)[C@H](NC(=O)[C@H](C(C)C)[C@@H](O)[C@H](O)C(CC1CCCCC1)NC(=O)c1ccccc1OCSc1ccccc1)C(=O)NCc1nc2ccccc2[nH]1 (stereo not given in full)	5 nM	86%	–
CC(C)[C@@H](C(=O)N[C@H]1c2ccccc2CC1O)[C@@H](O)[C@H](O)[C@H](CC1CCCCC1)NC(=O)c1ncccc1OCCOc1ccccc1 (stereo not given in full)	> 200 nM	–	–
CCC(C)[C@H](NC(=O)[C@H](C(C)C)[C@@H](O)[C@H](O)[C@H](CC1CCCCC1)NC(=O)c1ncccc1OCCOCCOC)C(=O)NCc1nc2ccccc2[nH]1 (stereo not given in full)	100 nM	–	0%
CCC(C)[C@H](NC(=O)[C@H](C(C)C)[C@@H](O)[C@H](O)C(CC1CCCCC1)NC(=O)c1ccccc1OCCOCCOCCOC)C(=O)NCc1nc2ccccc2[nH]1 (stereo not given in full)	10 nM	65%	–
CC(C)[C@@H](C(=O)N[C@H]1c2ccccc2CC1O)[C@@H](O)[C@H](O)C(CC1CCCCC1)NC(=O)c1ncccc1OCSc1ccccc1 (stereo not given in full)	600 nM	0%	–
CCC(C)[C@H](NC(=O)[C@H](C(C)C)[C@@H](O)[C@H](O)[C@H](CC1CCCCC1)NC(=O)c1ccccc1OCCOc1ccccc1)C(=O)NCc1nc2ccccc2[nH]1 (stereo not given in full)	8 nM	–	86%
CC(C)[C@@H](C(=O)N[C@H]1c2ccccc2CC1O)[C@@H](O)[C@H](O)[C@H](CC1CCCCC1)NC(=O)CCOCCOc1ccccc1 (stereo not given in full)	> 200 nM	–	–
COCCOCCOCCOc1cccnc1C(=O)NC(CC1CCCCC1)[C@@H](O)[C@H](O)[C@H](C(=O)N[C@H]1c2ccccc2CC1O)C(C)C (stereo not given in full)	> 200 nM	–	–
CCC(C)[C@H](NC(=O)[C@H](C(C)C)[C@@H](O)[C@H](O)C(CC1CCCCC1)NC(=O)c1ncccc1OCCOCCOCCOC)C(=O)NCc1nc2ccccc2[nH]1 (stereo not given in full)	100 nM	0%	–
COCCOCCOCCOc1ccccc1C(=O)NC(CC1CCCCC1)[C@@H](O)[C@H](O)[C@H](C(=O)N[C@H]1c2ccccc2CC1O)C(C)C (stereo not given in full)	> 200 nM	–	–
CC[C@H](C)[C@H](NC(=O)[C@H](C(C)C)[C@@H](O)[C@H](O)[C@H](CC1CCCCC1)NC(=O)c1ccccc1)C(=O)NCc1nc2ccccc2[nH]1	36 nM	–	–
CC[C@H](C)[C@H](NC(=O)[C@H](C(C)C)[C@@H](O)[C@H](O)[C@H](CC1CCCCC1)NC(=O)C1CCCCC1)C(=O)NCc1ccccn1	22 nM	–	–
COCCOCCOc1cccnc1C(=O)N[C@@H](CC1CCCCC1)[C@@H](O)[C@H](O)[C@H](C(=O)N[C@H]1c2ccccc2CC1O)C(C)C (stereo not given in full)	> 200 nM	–	–
COCCOCCOc1ccccc1C(=O)N[C@@H](CC1CCCCC1)[C@@H](O)[C@H](O)[C@H](C(=O)N[C@H]1c2ccccc2CC1O)C(C)C (stereo not given in full)	200 nM	–	–
CCC(C)[C@H](NC(=O)[C@H](C(C)C)[C@@H](O)[C@H](O)[C@H](CC1CCCCC1)NC(=O)CCOCCOc1ccccc1)C(=O)NCc1nc2ccccc2[nH]1 (stereo not given in full)	4 nM	–	65%
CC(C)[C@@H](C(=O)N[C@H]1c2ccccc2CC1O)[C@@H](O)[C@H](O)C(CC1CCCCC1)NC(=O)c1ccccc1OCSc1ccccc1 (stereo not given in full)	200 nM	0%	–
CCC(C)[C@H](NC(=O)[C@H](C(C)C)[C@@H](O)[C@H](O)C(CC1CCCCC1)NC(=O)c1ncccc1OCSc1ccccc1)C(=O)NCc1nc2ccccc2[nH]1 (stereo not given in full)	140 nM	0%	–
CC(C)[C@@H](C(=O)N[C@H]1c2ccccc2CC1O)[C@@H](O)[C@H](O)[C@H](CC1CCCCC1)NC(=O)c1ccccc1OCCOc1ccccc1 (stereo not given in full)	> 200 nM	–	–
CCC(C)[C@H](NC(=O)[C@H](C(C)C)[C@@H](O)[C@H](O)[C@H](CC1CCCCC1)NC(=O)c1ncccc1OCCOc1ccccc1)C(=O)NCc1nc2ccccc2[nH]1 (stereo not given in full)	> 200 nM	–	0%
CCC(C)[C@H](NC(=O)[C@H](C(C)C)[C@@H](O)[C@H](O)C(CC1CCCCC1)NC(=O)C(Cc1c[nH]cn1)NC(=O)COc1cccc2ccccc12)C(=O)NCc1ccccn1 (stereo not given in full)	< 1 nM	–	–
CCC(C)[C@H](NC(=O)[C@H](C(C)C)[C@@H](O)[C@H](O)[C@H](CC1CCCCC1)NC(=O)c1ccc(C)cc1OCCOc1ccccc1)C(=O)NCc1nc2ccccc2[nH]1 (stereo not given in full)	48 nM	–	48%
CCC(C)[C@H](NC(=O)[C@H](C(C)C)[C@@H](O)[C@H](O)[C@H](CC1CCCCC1)NC(=O)c1ccccc1OCCOCCOC)C(=O)NCc1nc2ccccc2[nH]1 (stereo not given in full)	5 nM	–	56%
